Test results reported in ChEMBL document CHEMBL1671809, “Discovery of phosphoric acid mono-{2-[(E/Z)-4-(3,3-dimethyl-butyrylamino)-3,5-difluoro-benzoylimino]-thiazol-3-ylmethyl} ester (Lu AA47070): a phosphonooxymethylene prodrug of a potent and selective hA(2A) receptor antagonist” (J Med Chem, 2011).

Columns and labels:
Homo sapiens = species on record: Homo sapiens; test: Selectivity ratio of Ki for human adenosine A1 receptor to Ki for human adenosine A2A receptor
Adenosine receptor A1 = target: T1, Adenosine receptor A1 (Homo sapiens, UniProt P30542); test: Displacement of [3H]-DPCPX from human adenosine A1 receptor expressed in CHO cells after 30 mins by scintillation counting; format: cell-based
T1 sequence (P30542 whole entry): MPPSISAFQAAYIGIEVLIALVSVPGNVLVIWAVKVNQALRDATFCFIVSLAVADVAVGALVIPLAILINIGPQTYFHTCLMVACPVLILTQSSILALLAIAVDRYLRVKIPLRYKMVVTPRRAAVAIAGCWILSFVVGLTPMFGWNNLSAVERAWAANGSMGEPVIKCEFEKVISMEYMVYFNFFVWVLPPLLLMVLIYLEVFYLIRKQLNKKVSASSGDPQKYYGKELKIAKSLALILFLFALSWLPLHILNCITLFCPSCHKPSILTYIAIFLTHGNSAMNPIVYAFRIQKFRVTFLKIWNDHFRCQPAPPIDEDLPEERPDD
Method in brief: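 CHO-hA1 membranes at 10.8 μg protein/well, pretreated with adenosine deaminase (2 U/mL, 30 min, 37 C), were incubated with 1 nM [3H]-DPCPX in 50 mM Tris/HCl pH 7.4 for 30 min at 25 C across 10 compound concentrations. Filtration on PEI-soaked GF/B, scintillation counting. Nonspecific binding by CGS15943. Ki by Cheng-Prusoff. Means of ≥2 determinations.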

Adenosine receptor A2a [1] = target: T2, Adenosine receptor A2a (Homo sapiens, UniProt P29274); test: Displacement of [3H]-ZM241385 from human adenosine A2A receptor expressed in high five cells after 30 mins by scintillation counting
Caco-2 = test: Efflux ratio of permeability from basolateral to apical over apical to basolateral side in human Caco2 cells after 21 to 28 days by LC-MS/MS analysis
Cytochrome P450 2C9 = Cytochrome P450 2C9 (Homo sapiens, UniProt P11712); test: Inhibition of recombinant CYP2C9 after 45 mins; format: ADME
Liver microsomes [2] = test: Intrinsic clearance in human liver microsomes at 1 uM after 60 mins by LC-MS/MS analysis; format: ADME, Microsome; details: 1 h
Method in brief: (§1)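 Compound at 1 μM with human or rat liver microsomes (0.5 mg protein/mL) plus NADPH at 37 C. Samples at 0, 5, 15, 30 and 60 min, quenched with acetonitrile, analysed by LC-MS/MS.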

Cytochrome P450 1A2 = target: T3, Cytochrome P450 1A2 (Homo sapiens, UniProt P05177); test: Inhibition of recombinant CYP1A2 after 28 mins; format: ADME
T3 sequence (P05177 whole entry): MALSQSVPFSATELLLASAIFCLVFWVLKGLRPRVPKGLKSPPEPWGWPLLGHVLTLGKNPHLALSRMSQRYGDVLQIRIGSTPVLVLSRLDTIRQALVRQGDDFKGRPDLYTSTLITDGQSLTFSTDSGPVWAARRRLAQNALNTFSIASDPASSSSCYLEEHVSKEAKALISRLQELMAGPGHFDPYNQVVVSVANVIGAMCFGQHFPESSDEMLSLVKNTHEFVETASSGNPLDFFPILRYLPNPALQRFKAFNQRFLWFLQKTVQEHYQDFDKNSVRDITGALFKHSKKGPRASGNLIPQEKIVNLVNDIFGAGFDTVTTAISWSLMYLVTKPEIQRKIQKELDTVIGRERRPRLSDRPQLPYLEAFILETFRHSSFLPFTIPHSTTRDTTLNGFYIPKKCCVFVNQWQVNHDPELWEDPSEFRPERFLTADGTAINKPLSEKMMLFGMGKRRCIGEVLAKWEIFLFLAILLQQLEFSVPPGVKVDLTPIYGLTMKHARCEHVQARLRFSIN
Method in brief: (§2)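 Recombinant CYP supersomes incubated in phosphate buffer with eight compound concentrations (40-0.02 μM) and fluorogenic substrates. CYP1A2: 7-ethoxy-3-cyanocoumarin 10 μM, 28 min. CYP2C19: same substrate 50 μM, 45 min. CYP2D6: AMMC 3 μM, 45 min. CYP3A4: resorufin benzyl ether 100 μM, 30 min. Fluorescent metabolite read; IC50 relative to uninhibited controls.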

Cytochrome P450 2D6 = Cytochrome P450 2D6 (Homo sapiens, UniProt P10635); test: Inhibition of recombinant CYP2D6 after 45 mins; format: ADME; method in brief: as §2
[3] = target: T4, Adenosine receptor A1 (Homo sapiens) (UniProt P30542); test: Displacement of [3H]-DPCPX from human adenosine A1 receptor expressed in CHO cells at 10 uM after 30 mins by scintillation counting; format: cell-based
T4 sequence (whole entry): T1 sequence (P30542 whole entry)

Cytochrome P450 2C19 = Cytochrome P450 2C19 (Homo sapiens, UniProt P33261); test: Inhibition of recombinant CYP2C19 after 45 mins; format: ADME; method in brief: as §2
Liver microsomes [4] = test: Intrinsic clearance in rat liver microsomes at 1 uM after 60 mins by LC-MS/MS analysis; format: ADME, Microsome; details: 1 h; method in brief: as §1
Cytochrome P450 3A4 = Cytochrome P450 3A4 (Homo sapiens, UniProt P08684); test: Inhibition of recombinant CYP3A4 after 30 mins; format: ADME
Method in brief: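 Recombinant CYP supersomes incubated in phosphate buffer with eight compound concentrations (40-0.02 μM) and fluorogenic substrates. CYP3A4: resorufin benzyl ether 100 μM, 30 min. Fluorescent metabolite read; IC50 relative to uninhibited controls.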

Adenosine receptor A2a [5] = target: T2, Adenosine receptor A2a; test: Displacement of [3H]-ZM241385 from human adenosine A2A receptor expressed in high five cells at 10 uM after 30 mins by scintillation counting
Method in brief: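 hA2A membranes from baculovirus-infected High Five cells (harvested 72 h), pretreated with adenosine deaminase 2 U/mL for 30 min at 37 C. Membranes at 10.6 μg protein/well were incubated with 1 nM [3H]-ZM241385 in 50 mM Tris/HCl pH 7.4 for 30 min at 25 C. GF/B filtration, scintillation counting. Nonspecific binding by CGS15943. Percent displacement at 10 μM.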

Mus musculus = test: Reversal of haloperidol-induced hypolocomotion in po dosed NMRI mouse administered 30 mins before haloperidol challenge measured for 20 mins; format: functional
Method in brief: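 Male NMRI mice (n = 8/group) were given compound po in 25% cremophor/saline, then haloperidol 0.63 mg/kg sc 30 min later. After 15 min they went into photocell activity boxes, and locomotion was recorded for 20 min. ED50 by sigmoidal fit with top 100 and bottom 0.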

[6] = target: T4, Adenosine receptor A1 (Homo sapiens); test: Displacement of [3H]-DPCPX from human adenosine A1 receptor expressed in CHO cells at 2000 nM after 30 mins by scintillation counting

T2 sequence (P29274 whole entry): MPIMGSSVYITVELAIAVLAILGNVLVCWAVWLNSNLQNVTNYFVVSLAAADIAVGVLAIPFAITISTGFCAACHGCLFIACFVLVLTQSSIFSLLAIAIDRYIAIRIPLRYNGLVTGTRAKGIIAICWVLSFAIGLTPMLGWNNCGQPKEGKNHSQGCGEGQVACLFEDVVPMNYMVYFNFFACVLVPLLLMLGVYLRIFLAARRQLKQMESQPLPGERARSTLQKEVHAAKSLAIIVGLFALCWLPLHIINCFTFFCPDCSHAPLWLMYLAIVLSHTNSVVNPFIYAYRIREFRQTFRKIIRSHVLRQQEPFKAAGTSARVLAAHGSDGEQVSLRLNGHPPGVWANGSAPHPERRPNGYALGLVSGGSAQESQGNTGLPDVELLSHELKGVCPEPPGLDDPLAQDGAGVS
Cytochrome P450 2C9, sequence (P11712 whole entry): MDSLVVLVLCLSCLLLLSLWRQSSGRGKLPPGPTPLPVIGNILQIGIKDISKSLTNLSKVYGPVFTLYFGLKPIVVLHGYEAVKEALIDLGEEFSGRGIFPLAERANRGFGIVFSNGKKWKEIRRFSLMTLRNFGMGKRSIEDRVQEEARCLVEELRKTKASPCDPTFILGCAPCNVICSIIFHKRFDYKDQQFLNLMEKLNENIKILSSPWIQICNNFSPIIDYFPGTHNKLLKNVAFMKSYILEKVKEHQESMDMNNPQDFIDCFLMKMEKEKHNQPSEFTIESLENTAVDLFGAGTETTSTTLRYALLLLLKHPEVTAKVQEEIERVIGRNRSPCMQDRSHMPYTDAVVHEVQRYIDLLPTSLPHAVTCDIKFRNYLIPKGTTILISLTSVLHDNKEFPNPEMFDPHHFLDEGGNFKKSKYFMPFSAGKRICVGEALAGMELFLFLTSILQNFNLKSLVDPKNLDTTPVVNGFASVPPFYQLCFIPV
Cytochrome P450 2C19, sequence (P33261 whole entry): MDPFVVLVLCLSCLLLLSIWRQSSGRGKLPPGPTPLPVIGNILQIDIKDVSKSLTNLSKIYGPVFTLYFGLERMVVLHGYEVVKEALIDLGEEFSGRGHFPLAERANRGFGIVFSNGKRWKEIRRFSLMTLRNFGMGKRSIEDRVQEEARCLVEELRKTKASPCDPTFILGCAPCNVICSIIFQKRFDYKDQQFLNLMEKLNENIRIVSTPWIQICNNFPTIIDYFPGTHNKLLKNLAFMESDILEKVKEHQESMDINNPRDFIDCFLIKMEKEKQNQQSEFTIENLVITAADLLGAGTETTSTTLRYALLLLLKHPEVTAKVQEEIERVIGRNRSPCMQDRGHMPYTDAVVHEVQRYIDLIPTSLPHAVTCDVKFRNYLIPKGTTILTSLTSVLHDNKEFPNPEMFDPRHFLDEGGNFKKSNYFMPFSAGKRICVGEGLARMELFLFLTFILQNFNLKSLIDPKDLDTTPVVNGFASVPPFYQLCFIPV
Cytochrome P450 3A4, sequence (P08684 whole entry): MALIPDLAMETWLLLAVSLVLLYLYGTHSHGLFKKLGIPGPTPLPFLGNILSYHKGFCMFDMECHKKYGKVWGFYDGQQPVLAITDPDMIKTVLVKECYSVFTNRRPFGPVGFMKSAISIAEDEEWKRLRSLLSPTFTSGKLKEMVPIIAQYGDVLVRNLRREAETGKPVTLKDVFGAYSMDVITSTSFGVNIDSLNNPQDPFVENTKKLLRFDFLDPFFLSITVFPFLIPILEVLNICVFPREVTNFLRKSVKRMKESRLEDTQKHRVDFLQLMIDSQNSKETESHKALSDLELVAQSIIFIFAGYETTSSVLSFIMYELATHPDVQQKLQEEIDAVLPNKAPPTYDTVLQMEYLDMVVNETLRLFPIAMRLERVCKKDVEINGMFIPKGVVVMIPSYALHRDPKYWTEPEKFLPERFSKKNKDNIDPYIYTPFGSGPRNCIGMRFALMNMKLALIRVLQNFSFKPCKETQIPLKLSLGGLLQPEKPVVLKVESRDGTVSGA
Cytochrome P450 2D6, sequence (P10635 whole entry): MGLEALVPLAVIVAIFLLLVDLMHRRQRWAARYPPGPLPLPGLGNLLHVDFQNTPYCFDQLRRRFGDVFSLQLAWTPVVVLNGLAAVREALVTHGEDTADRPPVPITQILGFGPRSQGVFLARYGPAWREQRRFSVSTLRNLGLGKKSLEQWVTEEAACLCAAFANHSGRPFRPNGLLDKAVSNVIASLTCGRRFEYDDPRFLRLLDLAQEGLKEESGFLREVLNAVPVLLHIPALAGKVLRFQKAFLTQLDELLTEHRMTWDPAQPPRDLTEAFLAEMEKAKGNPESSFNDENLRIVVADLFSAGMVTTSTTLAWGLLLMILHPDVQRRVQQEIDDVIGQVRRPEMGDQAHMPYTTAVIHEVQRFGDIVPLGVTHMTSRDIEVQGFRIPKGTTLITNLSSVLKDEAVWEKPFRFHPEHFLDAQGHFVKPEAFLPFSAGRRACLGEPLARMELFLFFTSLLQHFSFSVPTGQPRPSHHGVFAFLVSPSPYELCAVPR

CC(C)(C)CC(=O)Nc1ccc(C(=O)Nc2nccs2)cc1F
Ratio Ki (Homo sapiens): 71 | Ki (Adenosine receptor A1): 0.65 µM | Ki (Adenosine receptor A2a [1]): 0.0092 µM

CCCCC(=O)Nc1ccc(C(=O)Nc2nccs2)cc1
Ratio (Caco-2): 0.7 | IC50 (Cytochrome P450 2C9): 40 µM | CL (Liver microsomes [2]): 2.3 L/min | IC50 (Cytochrome P450 1A2): > 40 µM | IC50 (Cytochrome P450 2D6): > 40 µM | inhibition [3]: 69% | IC50 (Cytochrome P450 2C19): > 40 µM | CL (Liver microsomes [4]): 54 mL/min | Ki (Adenosine receptor A2a [1]): 0.19 µM | IC50 (Cytochrome P450 3A4): > 40 µM

COc1cc(NC(=O)CC(C)(C)C)ccc1C(=O)Nc1nccs1
Ratio Ki (Homo sapiens): 22 | Ki (Adenosine receptor A1): 1.1 µM | Ki (Adenosine receptor A2a [1]): 0.05 µM

Cc1ccccc1C(=O)Nc1ccc(C(=O)Nc2nccs2)cc1
Ratio (Caco-2): 0.8 | IC50 (Cytochrome P450 2C9): > 40 µM | CL (Liver microsomes [2]): 0.5 L/min | IC50 (Cytochrome P450 1A2): > 40 µM | IC50 (Cytochrome P450 2D6): > 40 µM | inhibition [3]: 47% | IC50 (Cytochrome P450 2C19): 23 µM | CL (Liver microsomes [4]): 5 mL/min | Ki (Adenosine receptor A2a [1]): 0.22 µM | IC50 (Cytochrome P450 3A4): 1.4 µM

CC(C)C(=O)Nc1ccc(C(=O)Nc2nccs2)cc1
Ki (Adenosine receptor A2a [1]): 0.3 µM

CC(C)(C)CC(=O)Nc1ccc(C(=O)Nc2nccs2)cc1Cl
Ratio Ki (Homo sapiens): 10 | Ki (Adenosine receptor A1): 0.21 µM | Ki (Adenosine receptor A2a [1]): 0.022 µM

Cc1cc(NC(=O)CC(C)(C)C)ccc1C(=O)Nc1nccs1
inhibition [3]: 36% | Ki (Adenosine receptor A2a [1]): 0.2 µM

COc1c(C(=O)Nc2nccs2)ccc(NC(=O)CC(C)(C)C)c1F
Ratio Ki (Homo sapiens): 18 | Ki (Adenosine receptor A1): 0.22 µM | Ki (Adenosine receptor A2a [1]): 0.012 µM

Cc1cnc(NC(=O)c2ccc(NC(=O)CC(C)(C)C)cc2)s1
Ki (Adenosine receptor A1): 1.1 µM | Ki (Adenosine receptor A2a [1]): 0.12 µM

CC(C)(C)CC(=O)Nc1ccc(C(=O)Nc2nccs2)cc1
Ratio (Caco-2): 0.7 | IC50 (Cytochrome P450 2C9): > 40 µM | CL (Liver microsomes [2]): 0.7 L/min | IC50 (Cytochrome P450 1A2): > 40 µM | IC50 (Cytochrome P450 2D6): > 40 µM | inhibition [3]: 39% | IC50 (Cytochrome P450 2C19): > 40 µM | CL (Liver microsomes [4]): 11 mL/min | Ki (Adenosine receptor A2a [1]): 0.036 µM | IC50 (Cytochrome P450 3A4): > 40 µM

Cc1cc(C(=O)Nc2nccs2)cc(Cl)c1NC(=O)CC(C)(C)C
Ratio Ki (Homo sapiens): 18 | Ki (Adenosine receptor A1): 0.58 µM | Ki (Adenosine receptor A2a [1]): 0.032 µM

CC(C)(C)CNC(=O)c1ccc(NC(=O)c2nccs2)cc1
inhibition (Adenosine receptor A2a [5]): 0%

COc1cc(C(=O)Nc2nccs2)ccc1NC(=O)CC(C)(C)C
Ratio Ki (Homo sapiens): 20 | Ki (Adenosine receptor A1): 0.34 µM | Ki (Adenosine receptor A2a [1]): 0.017 µM

CC(C)(C)CC(=O)Nc1ccc(C(=O)Nc2ncc(Cl)s2)cc1
Ki (Adenosine receptor A1): 0.22 µM | Ki (Adenosine receptor A2a [1]): 0.028 µM

CCCC(=O)Nc1ccc(C(=O)Nc2nccs2)cc1
Ratio (Caco-2): 0.7 | IC50 (Cytochrome P450 2C9): > 40 µM | CL (Liver microsomes [2]): 0.8 L/min | IC50 (Cytochrome P450 1A2): > 40 µM | IC50 (Cytochrome P450 2D6): > 40 µM | inhibition [3]: 54% | IC50 (Cytochrome P450 2C19): 36 µM | CL (Liver microsomes [4]): 18 mL/min | Ki (Adenosine receptor A2a [1]): 0.35 µM | IC50 (Cytochrome P450 3A4): > 40 µM

CC(C)(C)CNC(=O)c1ccc(C(=O)Nc2nccs2)cc1
Ki (Adenosine receptor A2a [1]): 0.11 µM

CC(C)(C)CC(=O)Nc1ccc(C(=O)Nc2nccs2)c(Cl)c1
inhibition [3]: 14% | Ki (Adenosine receptor A2a [1]): 0.18 µM

Cc1cc(C(=O)Nc2nccs2)ccc1NC(=O)CC(C)(C)C
Ratio Ki (Homo sapiens): 24 | Ki (Adenosine receptor A1): 0.46 µM | Ki (Adenosine receptor A2a [1]): 0.019 µM

CC(C)(C)CC(=O)Nc1ccc(NC(=O)c2nccs2)cc1
inhibition (Adenosine receptor A2a [5]): 18%

CC(C)CC(=O)Nc1ccc(C(=O)Nc2nccs2)cc1
Ratio (Caco-2): 0.7 | IC50 (Cytochrome P450 2C9): > 40 µM | CL (Liver microsomes [2]): 1.6 L/min | IC50 (Cytochrome P450 1A2): > 40 µM | IC50 (Cytochrome P450 2D6): > 40 µM | inhibition [3]: 64% | IC50 (Cytochrome P450 2C19): > 40 µM | CL (Liver microsomes [4]): 12 mL/min | Ki (Adenosine receptor A2a [1]): 0.09 µM | IC50 (Cytochrome P450 3A4): > 40 µM

Cc1nc(NC(=O)c2ccc(NC(=O)CC(C)(C)C)cc2)sc1C
Ki (Adenosine receptor A2a [1]): 0.22 µM

CCC(=O)Nc1ccc(C(=O)Nc2nccs2)cc1
inhibition [3]: 31% | Ki (Adenosine receptor A2a [1]): 0.89 µM

CCn1c(=O)c2c(nc(/C=C/c3ccc(OC)c(OC)c3)n2C)n(CC)c1=O [ISTRADEFYLLINE]
ED50 (Mus musculus): 0.13 mg/kg | CL (Liver microsomes [2]): 0.1 L/min | IC50 (Cytochrome P450 1A2): > 40 µM | IC50 (Cytochrome P450 2D6): > 40 µM | IC50 (Cytochrome P450 2C19): > 40 µM | CL (Liver microsomes [4]): 11 mL/min

COCCOc1ccc(N2CCN(CCn3ncc4c3nc(N)n3nc(-c5ccco5)nc43)CC2)cc1 [PRELADENANT]
Ratio (Caco-2): 1.1 | ED50 (Mus musculus): 0.4 mg/kg | inhibition [6]: 30% | IC50 (Cytochrome P450 1A2): > 40 µM | IC50 (Cytochrome P450 2D6): > 40 µM | IC50 (Cytochrome P450 2C19): > 40 µM
